Source: ChEMBL document CHEMBL1133770, “Synthesis and antitumor activity of new benzoheterocyclic derivatives of distamycin A” (J Med Chem, 2000)
“And” between values parts separate entries of the source, which are not always exact repeats. Equal entries are not always repeated.

How the values were obtained:
L1210 [1] = assay: In vivo median survival time of treated vs untreated mice x 100 against murine L1210 leukemia cells after ip treatment on day 1 after tumor iv transplant; format: functional, Mus musculus
L1210 [2] = assay: Inhibition of growth in L1210 leukemia cells resistant to Tallimustine.; format: functional, cell-based; conditions: Mus musculus
How it was run: (§1)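 L1210 murine leukemia cells and their doxorubicin-resistant and tallimustine-resistant sublines were grown as stationary suspension in RPMI 1640 with 10% fetal calf serum, 2 mM L-glutamine, β-mercaptoethanol and antibiotics. Compounds were dissolved in DMSO at 1 mg/mL (stock) and diluted in medium. Exponentially growing cells were exposed continuously for 48 h, and survivors were counted electronically. IC50 (cell number reduced to 50% of untreated control) was taken from dose-response curves. Duplicate cultures were used, with vehicle controls.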

L1210 [3] = assay: Inhibition of growth in L1210 leukemia cells resistant to doxorubicin(DX).; format: functional, cell-based; conditions: Mus musculus; how it was run: as §1
L1210 [4] = assay: In vitro antitumor activity evaluated against L1210 murine leukemia cell line; format: functional, cell-based; conditions: Mus musculus; how it was run: as §1
L1210 [5] = assay: In vivo optimal nontoxic dose against murine L1210 leukemia cells after ip treatment on day 1 after tumor ip transplant; format: functional, Mus musculus
How it was run: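 L1210 leukemia cells (10^5/mouse) were implanted ip or iv in female mice, 10 per group. Compounds were made fresh in 10% Tween 80/90% saline and given ip or iv on day 1 after implant, over a dose-response range. […] Toxicity was judged by gross autopsy and weight loss.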

L1210 [6] = assay: Ratio between IC50 value on resistant cells and sensitive cells; format: functional, Mus musculus; set-up: reference not given here
How it was run: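 Murine L1210 leukemia cells, parental and doxorubicin- or tallimustine-resistant sublines, were grown in stationary suspension in RPMI 1640 with 10% FCS, 2 mM glutamine, […] and antibiotics. Exponentially growing cells were exposed continuously for 48 h to graded concentrations from a 1 mg/mL DMSO stock, and survivors were counted electronically. IC50 came from dose-response curves, with duplicate cultures and at least two repeats. RI was the IC50 on resistant cells divided by the IC50 on sensitive cells.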

Estrogen receptor = Estrogen receptor (Homo sapiens, UniProt Q92731+P03372); assay: Tested for 50% inhibition of generation of Human estrogen receptor polymerase chain reaction(PCR) products; format: protein assay
L1210 [7] = assay: In vivo median survival time of treated vs untreated mice x 100 against murine L1210 leukemia cells after iv treatment on day 1 after tumor iv transplant; format: functional, Mus musculus
L1210 [8] = assay: In vivo optimal nontoxic dose against murine L1210 leukemia cells after i.v. administration day 1 after tumor i.v. inoculation.
[9] = Resistance index(RI) = Ratio between IC50 value on resistant cells and sensitive cells; format: functional
How it was run: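 L1210/DX (doxorubicin-resistant), L1210/tallimustine-resistant and parental L1210 cells grown as stationary suspension in RPMI 1640 with 10% FCS. Compounds from 1 mg/mL DMSO stock, diluted in medium. Exponentially growing cells exposed continuously for 48 h, with duplicate cultures per concentration and vehicle controls. Survivors counted electronically; IC50 taken from dose-response curves. RI = resistant-line IC50 / parental L1210 IC50.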

SMILES | T/C (L1210 [1]) [%] | IC50 (L1210 [2]) [nM] | IC50 (L1210 [3]) [nM] | IC50 (L1210 [4]) [nM] | Optimal dose (L1210 [5]) [mg/kg] | Resistance index (L1210 [6]) | IC50 (Estrogen receptor) [nM] | T/C (L1210 [7]) [%] | Optimal dose (L1210 [8]) [mg/kg] | Resistance index [9]
Cl.Cn1cc(NC(=O)c2cc(NC(=O)c3cc(NC(=O)c4cc(NC(=O)c5ccc(N(CCCl)CCCl)cc5)nn4C)cn3C)cn2C)cc1C(=O)NCCC(=N)N | 144 | 10.4 | 0.42 | 34.5 | 3.1 | 326.2 and 302.3 |  |  |  | 
Cl.Cn1cc(NC(=O)c2cc(NC(=O)c3cc(NC(=O)c4cc5cc(N(CCCl)CCCl)ccc5[nH]4)cn3C)cn2C)cc1C(=O)NCCC(=N)N |  | 1.2 | 0.42 | 8 |  | 6.8 and 19 | 1 | 174 | 0.39 | 
Cl.Cn1cc(NC(=O)c2cc(NC(=O)c3cc(NC(=O)c4nc(NC(=O)c5ccc(N(CCCl)CCCl)cc5)cn4C)cn3C)cn2C)cc1C(=O)NCCC(=N)N | 125 | 5 | 0.42 | 2370 |  | 2 and 2.1 |  |  |  | 
Cn1cc(NC(=O)c2cc(NC(=O)c3cc(NC(=O)c4cc(NC=O)cn4C)cn3C)cn2C)cc1C(=O)NCCC(=N)N |  | 1.2 | 0.42 |  |  |  |  |  |  | 
Cl.Cn1cc(NC(=O)c2cc(NC(=O)c3cc(NC(=O)c4cc5cc(N(CCCl)CCCl)ccc5o4)cn3C)cn2C)cc1C(=O)NCCC(=N)N |  | 1.2 | 0.42 | 3.7 |  | 6.8 and 19 | 3 | 200 | 0.39 | 
Cl.Cn1cc(NC(=O)c2cc(NC(=O)c3cc(N(CCCl)CCCl)cn3C)cn2C)cc1C(=O)NCCC(=N)N | 138 |  |  | 3.9 | 1.6 |  |  | 117 | 0.78 | 
Cl.Cn1cc(NC(=O)c2cc(NC(=O)c3cc(NC(=O)c4cc(N(CCCl)CCCl)cn4C)cn3C)cn2C)cc1C(=O)NCCC(=N)N | 188 |  |  | 0.081 | 0.39 |  |  | 133 | 0.39 | 
C=C(Br)C(=O)Nc1cc(C(=O)Nc2cc(C(=O)Nc3cc(C(=O)Nc4cc(C(=O)NCCC(=N)N)n(C)c4)n(C)c3)n(C)c2)n(C)n1.Cl | 200 |  | 0.42 | 13.3 | 6.2 |  |  |  |  | 
C=C(Br)C(=O)Nc1ccc2[nH]c(C(=O)Nc3cc(C(=O)Nc4cc(C(=O)Nc5cc(C(=O)NCCC(=N)N)n(C)c5)n(C)c4)n(C)c3)cc2c1.Cl |  | 140 | 36 | 4.1 |  |  |  | 213 | 12.5 | 
C=C(Br)C(=O)Nc1cc(C(=O)Nc2cc(C(=O)Nc3cc(C(=O)NCCC(=N)N)n(C)c3)n(C)c2)n(C)c1.Cl |  | 1.2 |  |  |  | 68 and 156 |  |  |  | 
Cl.Cn1cc(NC(=O)c2cc(NC(=O)c3cc(NC(=O)c4nc5cc(NC(=O)c6ccc(N(CCCl)CCCl)cc6)ccc5[nH]4)cn3C)cn2C)cc1C(=O)NCCC(=N)N |  | 1.2 | 0.42 | 1420 |  | 6.8 and 19 | 5 |  |  | 
Cl.Cn1cc(NC(=O)c2cc(NC(=O)c3cc(NC(=O)c4cc5cc(N(CCCl)CCCl)ccc5n4C)cn3C)cn2C)cc1C(=O)NCCC(=N)N |  | 1.2 | 0.42 | 14.7 |  | 6.8 and 19 | 1 | 457 | 1.6 | 
Cl.Cn1cc(NC(=O)c2cc(NC(=O)c3cc(NC(=O)/C=C/c4ccc(N(CCCl)CCCl)cc4)cn3C)cn2C)cc1C(=O)NCCC(=N)N |  |  |  |  |  |  |  | 267 | 6.2 | 
Cl.Cn1cc(NC(=O)c2cc(NC(=O)c3cc(NC(=O)c4cc5cc(NC(=O)c6ccc(N(CCCl)CCCl)cc6)ccc5n4C)cn3C)cn2C)cc1C(=O)NCCC(=N)N |  | 1.2 | 0.42 | 61.7 |  |  | 5 | 183 | 25 | 6.8 and 19
Cl.Cn1cc(NC(=O)c2cc(NC(=O)c3cc(NC(=O)c4cc5cc(NC(=O)c6ccc(N(CCCl)CCCl)cc6)ccc5o4)cn3C)cn2C)cc1C(=O)NCCC(=N)N |  | 1.2 | 0.42 | 43.5 |  | 6.8 and 19 |  | 150 | 6.2 | 
C=C(Br)C(=O)Nc1ccc2oc(C(=O)Nc3cc(C(=O)Nc4cc(C(=O)Nc5cc(C(=O)NCCC(=N)N)n(C)c5)n(C)c4)n(C)c3)cc2c1.Cl |  | 210 | 39 | 6.1 |  |  |  | 117 | 0.78 | 
Cl.Cn1cc(NC(=O)c2cc(NC(=O)c3cc(NC(=O)c4cc5cc(NC(=O)c6ccc(N(CCCl)CCCl)cc6)ccc5[nH]4)cn3C)cn2C)cc1C(=O)NCCC(=N)N |  | 0.88 | 0.54 | 95.3 |  | 5.7 and 9.2 | 7.5 | 163 | 3.1 | 
Cl.Cn1cc(NC(=O)c2cc(NC(=O)c3cc(NC(=O)c4cc(NC(=O)c5ccc(N(CCCl)CCCl)cc5)cn4C)cn3C)cn2C)cc1C(=O)NCCC(=N)N |  | 1.2 |  |  |  | 19 |  |  | 0.4 | 
C=C(Br)C(=O)Nc1ccc2c(c1)cc(C(=O)Nc1cc(C(=O)Nc3cc(C(=O)NCCC(=N)N)n(C)c3)n(C)c1)n2C.Cl |  | 150 | 41 | 15.3 |  |  |  | 133 | 3.1 | 
C=C(Br)C(=O)Nc1cn(C)c(C(=O)Nc2cc(C(=O)Nc3cc(C(=O)Nc4cc(C(=O)NCCC(=N)N)n(C)c4)n(C)c3)n(C)c2)n1.Cl | 163 | 1.2 | 0.42 | 46.9 | 6.2 | 15.5 and 13.9 |  |  |  | 
C=C(Br)C(=O)Nc1ccc2c(c1)cc(C(=O)Nc1cc(C(=O)Nc3cc(C(=O)Nc4cc(C(=O)NCCC(=N)N)n(C)c4)n(C)c3)n(C)c1)n2C.Cl |  | 150 | 43 | 2.4 |  |  |  | 192 | 6.2 | 
C=C(Br)C(=O)Nc1cc(C(=O)Nc2cc(C(=O)Nc3cc(C(=O)Nc4cc(C(=O)NCCC(=N)N)n(C)c4)n(C)c3)n(C)c2)n(C)c1.Cl | 725 |  | 0.42 |  | 3.1 |  |  | 200 | 1.6 | 
Cn1cc(NC(=O)c2cc(NC(=O)c3cc(NC=O)cn3C)cn2C)cc1C(=O)NCCC(=N)N [STALLIMYCIN] |  | 142000 | 459000 | 10100 |  |  | 20 |  |  | 
Cl.Cn1cc(NC(=O)c2cc(NC(=O)c3cc(NC(=O)c4ccc(N(CCCl)CCCl)cc4)cn3C)cn2C)cc1C(=O)NCCC(=N)N [TALLIMUSTINE CHLORIDE] |  |  |  |  | 3.1 |  |  | 133 | 3.1 | 
